Laboratory results as given in ChEMBL document CHEMBL1124108, “Antihypertensive thiadiazoles. 2. Vasodilator activity of some 2-aryl-5-guanidino-1,3,4-thiadiazoles” (1988).

Tested on: Rattus norvegicus
Assay: Maximum percentage reduction in mean arterial blood pressure in metacorticoid (DOCA) hypertensive rats at a standard oral dose of 100 mg/kg
Assay type: functional
In short: (§1)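 Rats were DOCA hypertensive. For oral dosing, food was withdrawn 18 h before; rats dosed ip were not starved. The vehicle was isotonic saline. Pressure was recorded by transducer under minimal restraint: twice before dosing, then at 1, 2, 3, 5 and 22 h. MABP was taken as diastolic + one-third pulse pressure. The value is the maximum % fall from the mean of the two pretreatment readings, n = 3-5.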

| SMILES | Reduction |
| --- | --- |
| Cl.N=C(N)Nc1nnc(-c2ccc(C(F)(F)F)cc2)s1 | 18% |
| Cc1ccccc1-c1nnc(NC(=N)NCCN)s1.Cl | 32% |
| Cc1ccccc1-c1nnc(Nc2ncc[nH]2)s1.Cl | 40% |
| CSCC/N=C(/N)Nc1nnc(-c2ccccc2C)s1.Cl | 18% |
| Cl.Ic1ccccc1-c1nnc(NC2=NCCN2)s1 | 33% |
| Cc1ccccc1-c1nnc(NC2=NCCCN2)s1.Cl | 13% |
| Cl.N=C(N)Nc1nnc(-c2ccccc2C(F)(F)F)s1 | 26% |
| Cl.N=C(N)Nc1nnc(-c2ccccc2)s1 | 30% |
| Cc1ccc(-c2nnc(NC3=NCCN3)s2)c(C)c1.Cl | 24% |
| Cc1ccccc1-c1nnc(NC(=N)NCCc2ccccc2)s1.Cl | 29% |
| C=CCNC(=N)Nc1nnc(-c2ccccc2C)s1.Cl | 28% |
| CC(=O)NCC/N=C(/N)Nc1nnc(-c2ccccc2C)s1 | 21% |
| Cl.N=C(N)Nc1nnc(-c2ccccc2Cl)s1 | 30% |
| Cl.N=C(N)Nc1nnc(-c2cccc(F)c2)s1 | 20% |
| CO/N=C(/N)Nc1nnc(-c2ccccc2C)s1.Cl | 29% |
| Cc1ccccc1-c1nnc(NC(=N)NC(C)(C)C)s1.Cl | 18% |
| Cc1ccccc1-c1nnc(N/C(N)=N\CCCN(C)C)s1.Cl | 20% |
| Cc1ccccc1-c1nnc(N/C(N)=N\C(C)C)s1.Cl | 23% |
| Cc1ccccc1-c1nnc(NC2=NC(C)(C)CN2)s1.Cl | 15% |
| Cl.N=C(N)Nc1nnc(-c2cccc(Cl)c2)s1 | 12% |
| Cl.N=C(N)Nc1nnc(-c2cccc(C(F)(F)F)c2)s1 | 14% |
| Cl.N=C(N)Nc1nnc(-c2ccc(F)cc2)s1 | 20% |
| Cl.N=C(N)Nc1nnc(-c2ccccc2F)s1 | 31% |

Tested on: Rattus norvegicus
Assay: Summation of percentage reductions, compared to pretreatment controls, in MABP of DOCA hypertensive rats at 1,2,3,5,8 hr after the 50 mg/kg oral dose.
Assay type: functional
In short: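 DOCA hypertensive rats (n = 5) were dosed orally. MABP (diastolic + one-third pulse pressure) was read before dosing and at 1, 2, 3, 5 and 8 h. The value is the sum of the % reductions from pretreatment control over these five time points.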

| SMILES | Summation MABP |
| --- | --- |
| Cc1ccccc1-c1nnc(NN)s1 | 206 |

Tested on: Rattus norvegicus
Assay: Maximum percentage reduction in mean blood pressure in metacorticoid (DOCA) hypertensive rats at a standard oral dose of 100 mg/kg
Assay type: functional
In short: as §1

| SMILES | Reduction |
| --- | --- |
| Cl.N=C(N)Nc1nnc(-c2cccs2)s1 | 32% |
| COc1ccccc1-c1nnc(N=C(N)N)s1.Cl | 26% |
| CSc1ccccc1-c1nnc(N=C(N)N)s1.Cl | 13% |
| Cc1cc(F)ccc1-c1nnc(N=C(N)N)s1.Cl | 34% |
| COc1ccc(-c2nnc(N=C(N)N)s2)cc1OC.Cl | 21% |
| Cc1ccccc1-c1nnc(NC(=N)NCCCO)s1.Cl | 24% |
| Cc1ccccc1-c1nnc(NC(=N)NCc2ccccc2)s1.Cl | 12% |
| Cc1ccsc1-c1nnc(N=C(N)N)s1.Cl | 14% |
| Cc1ccc(-c2nnc(N=C(N)N)s2)cc1C.Cl | 33% |
| C/N=C(/NC)Nc1nnc(-c2ccccc2C)s1.Cl | 27% |
| Cc1ccccc1-c1nnc(NC(=N)NC2CCCC2)s1.Cl | 20% |
| COc1cccc(OC)c1-c1nnc(N=C(N)N)s1 | 16% |
| CCOCC/N=C(/N)Nc1nnc(-c2ccccc2C)s1.Cl | 34% |
| CCc1ccccc1-c1nnc(N=C(N)N)s1 | 12% |
| Cl.N=C(N)Nc1nnc(-c2ccccc2I)s1 | 41% |
| Cl.N=C(N)Nc1nnc(-c2ccc(Cl)c(Cl)c2)s1 | 15% |
| COc1cc(C)c(-c2nnc(N=C(N)N)s2)cc1OC.Cl | 24% |
| Cc1ccccc1-c1nnc(NC(=N)N(C)CC(C)O)s1.Cl (configuration not stated) | 21% |
| C[S+]([O-])c1ccccc1-c1nnc(N=C(N)N)s1.Cl (configuration not stated) | 15% |
| Cl.N=C(N)Nc1nnc(-c2ccccc2[N+](=O)[O-])s1 | 17% |
| CCCC/N=C(/NC)Nc1nnc(-c2ccccc2C)s1.Cl | 28% |
| Cc1ccccc1-c1nnc(NC(=N)N2CCN(C)CC2)s1.Cl | 18% |
| Cc1ccccc1-c1nnc(NC(=N)N(C)C)s1.Cl | 18% |

| SMILES | Reduction |
| --- | --- |
| Cc1cc(C)cc(-c2nnc(N=C(N)N)s2)c1.Cl | 18% |
| CCCCC/N=C(/N)Nc1nnc(-c2ccccc2C)s1.Cl | 23% |
| Cc1cccc(-c2nnc(N=C(N)N)s2)c1C.Cl | 14% |
| CCCOc1ccccc1-c1nnc(N=C(N)N)s1.Cl | 12% |
| COCC/N=C(/N)Nc1nnc(-c2ccc(C)cc2C)s1.Cl | 31% |
| COCC/N=C(/N)Nc1nnc(-c2ccccc2I)s1.Cl | 33% |
| C/N=C(/N)Nc1nnc(-c2ccccc2C)s1 | 31% |
| COCC/N=C(/N)Nc1nnc(-c2ccc(OC)c(OC)c2)s1.Cl | 20% |
| Cc1ccccc1-c1nnc(NC(=N)NCCO)s1.Cl | 35% |
| Cl.N=C(N)Nc1nnc(-c2ccco2)s1 | 24% |
| Cl.N=C(N)Nc1nnc(-c2cccc3ccccc23)s1 | 20% |
| CCC/N=C(/N)Nc1nnc(-c2ccccc2C)s1.Cl | 32% |
| Cc1ccc(F)cc1-c1nnc(N=C(N)N)s1.Cl | 21% |
| COCCC/N=C(/N)Nc1nnc(-c2ccccc2C)s1.Cl | 33% |
| COCC/N=C(/N)Nc1nnc(-c2ccc(F)cc2C)s1.Cl | 33% |
| CCC[S+]([O-])c1ccccc1-c1nnc(N=C(N)N)s1.Cl (configuration not stated) | 13% |
| Cc1ccccc1-c1nnc(NC(=N)N2CCOCC2)s1.Cl | 16% |
| CC(C)(C)c1ccccc1-c1nnc(N=C(N)N)s1 | 22% |
| Cl.N=C(N)Nc1nnc(-c2ccccn2)s1 | 19% |
| Cc1ccccc1-c1nnc(NC(=N)NCC2CCCO2)s1.Cl (configuration not stated) | 17% |
| Cc1cccc(-c2nnc(N=C(N)N)s2)c1.Cl | 19% |
| Cl.N=C(N)Nc1nnc(-c2ccccc2N)s1 | 14% |

Tested on: Rattus norvegicus
Assay: Maximum percentage reduction in mean blood pressure in metacorticoid (DOCA) hypertensive rats at a standard oral dose of 50 mg/kg
Assay type: functional
In short: as §1

| SMILES | Reduction |
| --- | --- |
| Cl.N=C(N)Nc1nnc(-c2ccccc2I)s1 | 28% |
| Cc1ccccc1-c1nnc(NN)s1 | 48% |

Tested on: Rattus norvegicus
Assay: Maximum percentage reduction in mean blood pressure in metacorticoid (DOCA) hypertensive rats at a standard oral dose of 100 mg/kg; IA = Inactive;Maximum percentage fall in MABP <10%
Assay type: functional, organism-based
Design: dose 100 mg/kg
In short: as §1

| SMILES | Reduction |
| --- | --- |
| N=C(N)Nc1nnc(-c2ccc([N+](=O)[O-])cc2)s1 | Not significant |
| CCCC/N=C(\NCCCN(C)C)Nc1nnc(-c2ccccc2C)s1 | Not significant |
| Cc1ccccc1-c1nnc(NC2=NCCN2C)s1 | Not significant |
| N=C(N)Nc1nnc(-c2ccccc2-c2ccccc2)s1 | Not significant |
| Cc1cccc(C)c1-c1nnc(N=C(N)N)s1 | Not significant |
| Cc1ccc(C)c(-c2nnc(N=C(N)N)s2)c1 | Not significant |
| Cc1ccccc1-c1nnc(NC(=N)N2CCCC2)s1 | Not significant |
| Cc1ccccc1-c1nnc(N=C2N(C)CCN2C)s1 | Not significant |
| Cc1ccccc1-c1nnc(N(C)C2=NCCN2)s1 | Not significant |
| Cc1ccc(-c2nnc(N=C(N)N)s2)c(C)c1 | Not significant |
| Cc1ccc(-c2nnc(N=C(N)N)s2)cc1 | Not significant |
| N=C(N)Nc1nnc(-c2ccccc2O)s1 | Not significant |
| N=C(N)Nc1nnc(C2CCCCC2)s1 | Not significant |
| COc1cccc(-c2nnc(N=C(N)N)s2)c1 | Not significant |
| Cc1ccccc1-c1nnc(NC(=N)NC2CCC2)s1 | Not significant |
| Cc1ccccc1-c1nnc(NC(=N)Nc2ccccc2)s1 | Not significant |
